Source: the RNAGym collection of RNA variant scans (doi:10.1126/science.aae0568)
Fewer inactive variants are shown than the library holds.

B1: tRNA (parent)
chain: GUUCCGUUGGCGUAAUGGUAACGCGUCUCCCUCCUAAGGAGAAGACUGCGGGUUCGAGUCCCGUACGGAACG

Variants of: B1
Assay: yeast fitness relative to wild type (ratio to wild type); higher = fitter; tRNA-Arg(CCU), competitive growth, 37 C, YPD
Outline: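 Variants of the tRNA-Arg(CCU) gene, chemically synthesised with a 3% per-site mutation rate at 69 sites, were placed at the native genomic locus in Saccharomyces cerevisiae. The pooled strains were competed in YPD at 37°C for 24 hours in six parallel replicates. Gene amplicons from the start population and from each end population were read by 100-nucleotide paired-end sequencing. Darwinian fitness relative to wild type came from changes in genotype frequencies; genotypes needed ≥ 100 starting reads, and estimates < 0.5 were set to 0.5.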

Going from U2G C30A U35G to U2G C5A A70C, the yeast fitness falls from 0.66 to at most 0.5.

U2G C22G U26C C27G C30A U32G C55G and U2G C27G C66U G67C A70G cannot be ordered by yeast fitness: at most 0.5 for the first, at most 0.5 for the second.

First: U2G A21G A57C
Second: U2C U19C A69C
The yeast fitness of the first is lower: at most 0.5 for the first, 0.708 for the second.

Going from U2G A21U to U2G A21G, the yeast fitness rises from 0.729 to 0.917.

U2G A21U G67C and U2G C5G C11G G56C C61G cannot be ordered by yeast fitness: at most 0.5 for the first, at most 0.5 for the second.

U2G C4U G6C C49G and U2G A15C A43G cannot be ordered by yeast fitness: at most 0.5 for the first, at most 0.5 for the second.

First: U2C U28A U54C
Second: U2C G63C
The yeast fitness of the first is lower: 0.543 for the first, 0.747 for the second.

Going from U2G A36U C62G G63A to U2C U54C C62U, the yeast fitness rises from at most 0.5 to 0.571.

Compared with U2C G52A, U2G C27U A40G G48A is lower in yeast fitness: 0.75 for the first, 0.576 for the second.

U2C U8G A20G U32G U35A and U2G C5A A36U cannot be ordered by yeast fitness: at most 0.5 for the first, at most 0.5 for the second.

Going from U2G A20U U32A C46G to U2G C4U C61A C62U A65U, the yeast fitness rises from at most 0.5 to 0.521.

First: U2G A15C C24U
Second: U2G A15C A36C
The yeast fitness of the first is lower: 0.591 for the first, 0.649 for the second.

Compared with U2C U16G G51A, U2G A14G C29G A37U C62G C66U is lower in yeast fitness: 0.588 for the first, at most 0.5 for the second.

First: U2C U8C G23C C31G C33U A42G G52C G58C
Second: U2G C30A A36G G39C A57G
The yeast fitness of the first is lower: at most 0.5 for the first, 0.709 for the second.

First: U2G C24U A45C G48A G67A
Second: U2G A65U
The yeast fitness of the first is lower: at most 0.5 for the first, 0.687 for the second.

Going from U2G A65G to U2C U8C A21U C29U G39A G51C C60U C66G, the yeast fitness falls from 1.11 to at most 0.5.

Going from U2G A14U A20G C33G C61U A70C to U2G C11U, the yeast fitness rises from at most 0.5 to 0.824.

Compared with U2C U13C G44C G58A, U2G A15C A37G A43U is lower in yeast fitness: 0.59 for the first, at most 0.5 for the second.

Going from U2G A69C to U2G A69G, the yeast fitness rises from 0.93 to 0.975.

Compared with U2G A69U, U2G A14G is lower in yeast fitness: 0.743 for the first, 0.713 for the second.

Compared with U2C G63C C66U, U2C U59C is higher in yeast fitness: at most 0.5 for the first, 0.996 for the second.

Going from U2C U26G A65G to U2G C29G C31A G67A, the yeast fitness falls from 0.712 to at most 0.5.

Compared with U2G C5U C31G, U2G C4G A21C is higher in yeast fitness: 0.583 for the first, 0.725 for the second.

Going from U2G A36U G58A to U2C G48A G67A, the yeast fitness rises from at most 0.5 to 0.633.

U2G C5A G23A U28C U59C C60G and U2G A14C C33A C46G cannot be ordered by yeast fitness: at most 0.5 for the first, at most 0.5 for the second.

U2G C27G C33U G56A and U2G A15G G17A G52C C66A cannot be ordered by yeast fitness: at most 0.5 for the first, at most 0.5 for the second.

U2G C4U C22U C27U A37C and U2G C22U C24G G63A A69C cannot be ordered by yeast fitness: at most 0.5 for the first, at most 0.5 for the second.

U2C U7G C33U C55A and U2C U8A A36U cannot be ordered by yeast fitness: at most 0.5 for the first, at most 0.5 for the second.

Going from U2C G68A to U2C G68C, the yeast fitness rises from 0.762 to 0.963.

Compared with U2G C29U C55U, U2C U26C A36G is lower in yeast fitness: 0.527 for the first, at most 0.5 for the second.

First: U2G A21G A65G
Second: U2G C31G C33G A40U G52A C60G C62U
The yeast fitness of the first is higher: 0.663 for the first, 0.515 for the second.

Going from U2G A21G A69C to U2G C11U C27G G52C, the yeast fitness falls from 0.501 to at most 0.5.

U2G C29U C49G C55G G63C and U2G A15C A36C A69U A70G cannot be ordered by yeast fitness: at most 0.5 for the first, at most 0.5 for the second.

U2G C31G A42G A57U and U2G A21G C61G cannot be ordered by yeast fitness: at most 0.5 for the first, at most 0.5 for the second.

Compared with U2C U3A C24A C27U A42G G56C C66U, U2G C24U is higher in yeast fitness: at most 0.5 for the first, 0.786 for the second.

Going from U2C U16A A70C to U2C U3C C34U G68C, the yeast fitness falls from 0.676 to at most 0.5.

Going from U2C U35C U47C to U2C U3A U26C U53C, the yeast fitness falls from 0.788 to at most 0.5.

Compared with U2G C31A A69C, U2G C31A is higher in yeast fitness: 0.557 for the first, 0.788 for the second.

Compared with U2G C31U, U2G C31G is lower in yeast fitness: 1.03 for the first, 1.02 for the second.

Compared with U2C U53G, U2G A40U C55U is lower in yeast fitness: 0.598 for the first, at most 0.5 for the second.

Going from U2C U19C A45C C55U to U2C G67A, the yeast fitness rises from at most 0.5 to 0.911.

U2G C22U A40U and U2C U26C C27G U28A A43U cannot be ordered by yeast fitness: at most 0.5 for the first, at most 0.5 for the second.
